Test results as given in ChEMBL document CHEMBL2346548, “Design, synthesis, and structure-activity relationship studies of tryptanthrins as antitubercular agents” (J Nat Prod, 2013).
In brackets after ≈: the same amount, converted by molar mass.

What was measured:
Vero = assay: Cytotoxicity against african green monkey Vero cells; assay type: cell-based, Chlorocebus sabaeus; conditions: Chlorocebus sabaeus, Vero; read-out: IC50
[1] = tested on: Mycobacterium tuberculosis; assay: Antitubercular activity against Mycobacterium tuberculosis H37Rv incubated at 37 degC for 7 days by microplate alamar blue assay; assay type: functional; conditions: for MIC: Mycobacterium tuberculosis, H37Rv, 168 h
Method in brief: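 Mtb H37Rv was grown in 7H9 broth with glycerol, Casitone, 10% OADC and 0.05% Tween 80 to OD600 0.4. Compounds were 2-fold serially diluted from DMSO stocks in 7H9, and wells were inoculated at 2 × 10⁵ CFU/mL. After 7 days at 37 °C, Alamar Blue was added and read after a further 24 h. MIC was the lowest concentration preventing the blue-to-pink change.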

[2] = tested on: Mycobacterium tuberculosis; assay: Antitubercular activity against non-replicating Mycobacterium tuberculosis H37Rv incubated for 10 days by LORA method; assay type: functional; conditions: 240 h
Method in brief: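 H37Rv carrying pFCA-luxAB was adapted to low oxygen by gradual self-depletion in a sealed, slowly stirred flask. It was then exposed to compounds for 10 days under anaerobic conditions. Cultures recovered for 28 h in ambient oxygen before n-decanal substrate was added and luminescence read. MIC was the lowest concentration giving a 90% reduction in luminescence versus untreated controls.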

[3] = tested on: Mycobacterium tuberculosis; assay: Antitubercular activity against Mycobacterium tuberculosis H37Rv incubated at 37 degC for 14 days in presence of 40% human serum by microplate alamar blue assay; assay type: functional; conditions: 336 h
Method in brief: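 This is the MABA run in 7H9 broth containing 40% human serum. Compounds were 2-fold serially diluted, and wells were inoculated with H37Rv at 2 × 10⁵ CFU/mL. Incubation was at 37 °C for 14 days, then Alamar Blue was added. MIC was the lowest concentration preventing the blue-to-pink colour change.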

[4] = Metabolic stability in human liver microsomes assessed as parent compound remaining at 1 uM incubated for 1 hr by HPLC-MS/MS method; assay type: ADME, Microsome; conditions: read-out: Stability
Method in brief: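 Pooled mixed-gender human liver microsomes (0.3 mg/mL protein), 1 μM compound with NADP-regenerating system in phosphate buffer pH 7.4, 1 h at 37 °C; parent measured at start and end by HPLC-MS/MS; duplicate means.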

[5] = Permeability across basolateral to apical side in human Caco2 cells incubated for 1 hr at 37 degC by HPLC-MS/MS method; assay type: ADME, cell-based; conditions: Caco-2
[6] = Solubility in simulated intestinal fluid at pH 7.6 by HPLC method; assay type: physicochemical
Method in brief: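 Simulated intestinal fluid medium; each analogue 200 μM final in 2% DMSO, shaken 24 h at room temperature, then HPLC with photodiode array read at 230 nm; duplicate, means given.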

[7] = Permeability across apical to basolateral side in human Caco2 cells incubated for 1 hr at 37 degC by HPLC-MS/MS method; assay type: ADME, cell-based; conditions: Caco-2
Method in brief: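 TC7 (Caco-2 subclone) monolayer; 10 μM compound in 1% DMSO in HBSS-MES pH 6.5 on apical donor side, basolateral receiver pH 7.4; shaken 1 h at 37 °C; receiver sampled, HPLC-MS/MS; duplicate means.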

[8] = Efflux ratio in human Caco2 cells incubated for 1 hr at 37 degC by HPLC-MS/MS method; assay type: ADME, cell-based; conditions: Caco-2
[9] = Solubility in simulated gastric fluid at pH 1.5 by HPLC method; assay type: physicochemical
Method in brief: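 Compound at 200 μM final in 2% DMSO in simulated gastric fluid, shaken 24 h at room temperature; HPLC-photodiode array detection at 230 nm; duplicate means.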

[10] = Aqueous solubility in PBS buffer at pH 7.4 by HPLC method; assay type: physicochemical; conditions: PBS buffer, read-out: solubility
Method in brief: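 Compound at 200 μM final in 2% DMSO in PBS pH 7.4, shaken 24 h at room temperature; quantified by HPLC with photodiode array detection at 230 nm; duplicate, mean reported.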

[11] = Protein binding in human plasma at 10 uM incubated for 8 hrs at 37 degC by equilibrium dialysis method; assay type: ADME, cell-free; conditions: read-out: PPB (converted)
Method in brief: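 Equilibrium dialysis: 10 μM compound in 1% DMSO in human plasma vs 0.05 M phosphate buffer pH 7.5 across 12–14 K cutoff membrane, at least 8 h at 37 °C; HPLC-photodiode detection at 230 nm; duplicate means.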

CYP3A4 = CYP3A4 (Homo sapiens, UniProt P08684); assay: Inhibition of human recombinant CYP3A4 at 10 uM incubated for 30 mins at 37 degC using 7-benzyloxy-4-(trifluoromethyl)coumarin substrate; assay type: ADME; conditions: recombinant CYP3A4, probe 7-benzyloxy-4-(trifluoromethyl)coumarin
CYP2C9 = CYP2C9 (Homo sapiens, UniProt P11712); assay: Inhibition of human recombinant CYP2C9 at 10 uM incubated for 80 mins at 37 degC using 7-methoxy-4-trifluoromethylcoumarin substrate; assay type: ADME; conditions: recombinant CYP2C9, probe 7-methoxy-4-trifluoromethylcoumarin
CYP2C19 = CYP2C19 (Homo sapiens, UniProt P33261); assay: Inhibition of human recombinant CYP2C19 at 10 uM incubated for 60 mins at 37 degC using 3-cyano-7-ethoxycoumarin substrate; assay type: ADME; conditions: recombinant CYP2C19, probe 3-cyano-7-ethoxycoumarin
[12] = Distribution coefficient, log D of the compound between n-octanol and PBS buffer at pH 7.4 incubated for 1 hr by shake flask method; assay type: physicochemical
Method in brief: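 Partition between n-octanol and PBS pH 7.4 after 1 h shaking at room temperature; phases analysed by HPLC with photodiode detection; logD = log10 of organic/aqueous amount.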

Sequence of CYP2C9 (P11712 whole entry): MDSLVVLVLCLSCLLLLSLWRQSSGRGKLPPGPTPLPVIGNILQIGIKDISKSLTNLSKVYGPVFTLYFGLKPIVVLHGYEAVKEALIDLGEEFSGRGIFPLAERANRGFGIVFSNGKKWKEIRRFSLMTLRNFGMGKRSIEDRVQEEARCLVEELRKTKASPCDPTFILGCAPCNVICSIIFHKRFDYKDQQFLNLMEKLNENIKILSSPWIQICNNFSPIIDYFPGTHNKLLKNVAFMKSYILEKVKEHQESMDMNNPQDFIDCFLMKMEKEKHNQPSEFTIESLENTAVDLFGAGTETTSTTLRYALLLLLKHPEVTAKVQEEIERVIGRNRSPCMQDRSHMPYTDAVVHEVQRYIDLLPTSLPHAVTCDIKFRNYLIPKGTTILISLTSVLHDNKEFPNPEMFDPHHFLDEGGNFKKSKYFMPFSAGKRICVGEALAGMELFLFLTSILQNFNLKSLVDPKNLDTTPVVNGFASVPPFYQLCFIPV
Sequence of CYP2C19 (P33261 whole entry): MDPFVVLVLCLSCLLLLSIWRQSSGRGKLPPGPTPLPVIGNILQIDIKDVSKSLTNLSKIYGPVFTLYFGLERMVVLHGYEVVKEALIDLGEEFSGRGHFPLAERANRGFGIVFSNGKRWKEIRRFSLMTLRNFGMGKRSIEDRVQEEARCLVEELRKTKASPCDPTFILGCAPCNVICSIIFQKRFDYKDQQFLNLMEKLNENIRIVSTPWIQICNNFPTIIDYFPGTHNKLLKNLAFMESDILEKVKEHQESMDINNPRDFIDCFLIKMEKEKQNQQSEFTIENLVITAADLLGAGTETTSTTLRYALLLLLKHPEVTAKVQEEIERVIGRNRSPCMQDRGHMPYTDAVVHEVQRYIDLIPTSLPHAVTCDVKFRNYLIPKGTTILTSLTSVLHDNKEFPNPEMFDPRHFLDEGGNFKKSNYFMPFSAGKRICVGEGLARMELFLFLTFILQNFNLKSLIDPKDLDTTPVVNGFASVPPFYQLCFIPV
Sequence of CYP3A4 (P08684 whole entry): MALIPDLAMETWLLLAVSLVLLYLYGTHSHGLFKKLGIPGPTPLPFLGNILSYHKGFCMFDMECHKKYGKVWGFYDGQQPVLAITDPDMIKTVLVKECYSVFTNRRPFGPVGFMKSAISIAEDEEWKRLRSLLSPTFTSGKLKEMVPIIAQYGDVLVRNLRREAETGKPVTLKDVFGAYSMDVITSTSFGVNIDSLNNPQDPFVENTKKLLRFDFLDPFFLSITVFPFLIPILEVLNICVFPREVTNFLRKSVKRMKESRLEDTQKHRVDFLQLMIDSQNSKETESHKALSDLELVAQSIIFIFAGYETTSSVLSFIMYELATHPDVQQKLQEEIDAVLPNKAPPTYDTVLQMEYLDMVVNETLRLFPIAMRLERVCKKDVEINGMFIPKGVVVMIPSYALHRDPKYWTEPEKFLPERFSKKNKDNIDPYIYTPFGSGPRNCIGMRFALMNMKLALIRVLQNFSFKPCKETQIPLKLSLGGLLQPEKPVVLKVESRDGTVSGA

| SMILES | IC50 (Vero) [µg/mL] | MIC [1] [µg/mL] | MIC90 [2] [µg/mL] | MIC [3] [µg/mL] | remaining at 1 h, 1 µM [4] [%] | Papp B→A at 1 h [5] [×10⁻⁶ cm/s] | solubility [6] [µM] | Papp A→B at 1 h [7] [×10⁻⁶ cm/s] | efflux ratio at 1 h [8] | solubility [9] [µM] | solubility [10] [µM] | MBC90 [1] [µg/mL] | fraction unbound at 8 h, 10 µM [11] | inhibition at 0.5 h, 10 µM (CYP3A4) [%] | inhibition at 80 min, 10 µM (CYP2C9) [%] | inhibition at 1 h, 10 µM (CYP2C19) [%] | logD at 1 h [12] |
| --- | --- | --- | --- | --- | --- | --- | --- | --- | --- | --- | --- | --- | --- | --- | --- | --- | --- |
| O=C1C2=Nc3ccncc3CN2c2ccc(Cl)cc21 | 3.7 (≈ 13.7 µM) | 2 (≈ 7.42 µM) | 8.3 (≈ 30.8 µM) |  |  |  |  |  |  |  |  |  |  |  |  |  |  |
| O=C1C2=Nc3ccccc3CN2c2ccccc21 | 42 (≈ 179 µM) | 1 (≈ 4.27 µM) | 20 (≈ 85.4 µM) | 2 |  |  |  |  |  |  |  |  |  |  |  |  |  |
| O=C1c2cc(F)ccc2-n2c1nc1ccccc1c2=O | > 50 | 0.125 (≈ 0.47 µM) | > 50 | 0.5 | 46 | 29.9 | 18.8 (≈ 5.01 µg/mL) | 66.6 | > 1 | 8.5 (≈ 2.26 µg/mL) | 4.9 (≈ 1.3 µg/mL) |  |  |  |  |  |  |
| O=C1c2cc([N+](=O)[O-])ccc2-n2c1nc1ccccc1c2=O | 28 (≈ 95.5 µM) | 0.032 (≈ 0.109 µM) | 2.4 (≈ 8.18 µM) | 0.5 | 33 |  | 152 (≈ 44.5 µg/mL) |  |  | 5.1 (≈ 1.5 µg/mL) | 64.3 (≈ 18.9 µg/mL) | 0.25 (≈ 0.853 µM) | 0.031 |  |  |  |  |
| O=C1c2cc(Cl)ccc2-n2c1nc1ccncc1c2=O | 8.5 (≈ 30 µM) | 0.25 (≈ 0.881 µM) | 0.68 (≈ 2.4 µM) | 0.25 |  |  |  |  |  |  |  |  |  |  |  |  |  |
| O=C1c2ccccc2-n2c1nc1ccc(Br)cc1c2=O | > 50 | 0.25 (≈ 0.764 µM) | > 50 | 0.5 |  |  | 49.4 (≈ 16.2 µg/mL) |  |  |  |  | 0.5 (≈ 1.53 µM) |  | 10 | 20 | 10 | 1.69 |
| O=C1c2cc(Br)ccc2-n2c1nc1ccncc1c2=O | > 50 | 1 (≈ 3.05 µM) | > 50 | 0.5 | 96 |  | 34.4 (≈ 11.3 µg/mL) |  |  | 45 (≈ 14.8 µg/mL) | 35.4 (≈ 11.6 µg/mL) | 0.25 (≈ 0.762 µM) |  | 14 | 10 | 16 | 1.6 |
| O=C1c2cc(OC(F)(F)F)ccc2-n2c1nc1ncccc1c2=O | 7.6 (≈ 22.8 µM) | 0.25 (≈ 0.75 µM) | 2.5 (≈ 7.5 µM) | 0.5 |  |  |  |  |  |  |  |  |  |  |  |  |  |
| O=C1c2cc(Cl)ccc2-n2c1nc1ccccc1c2=O | > 50 | 0.125 (≈ 0.442 µM) | > 50 | 0.25 |  |  | 16.7 (≈ 4.72 µg/mL) |  |  | 26.8 (≈ 7.58 µg/mL) | 3.3 (≈ 0.933 µg/mL) | 0.125 (≈ 0.442 µM) |  | 10 | 38 | 13 | 2.76 |
| CCOC(=O)c1ccc2c(c1)C(=O)c1nc3ccccc3c(=O)n1-2 | > 16 | 0.5 (≈ 1.56 µM) |  | 1 | 0 | 0.8 | 11.1 (≈ 3.56 µg/mL) | 4.2 |  | 1.5 (≈ 0.48 µg/mL) | 3.8 (≈ 1.22 µg/mL) |  | 0.016 | 5 | 38 | 10 | 2.94 |
| O=C1c2cc(OC(F)(F)F)ccc2-n2c1nc1ccncc1c2=O | 5.7 (≈ 17.1 µM) | 0.063 (≈ 0.189 µM) | 0.64 (≈ 1.92 µM) | 0.5 |  |  |  |  |  |  |  | 0.125 (≈ 0.375 µM) |  |  |  |  |  |
| O=C1c2ccccc2-n2c1nc1ccncc1c2=O | 5.3 (≈ 21.3 µM) | 0.5 (≈ 2.01 µM) | 1.6 (≈ 6.42 µM) | 0.25 |  |  |  |  |  |  |  |  |  |  |  |  |  |
